The record followed here is ChEMBL document CHEMBL1177648, “Synthesis and anti breast cancer activity of biphenyl based chalcones” (Bioorg Med Chem, 2010).

For one test, the system named is MDA-MB-231. Description: Cytotoxicity against human MDA-MB-231 cells after 24 hrs by MTT assay. The format is functional, cell-based. The gist of the method:
(§1)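 Cells seeded at 1 × 10⁴/well in DMEM with 10% FBS and held 24 h at 37 °C in CO₂. Compounds diluted in culture medium and incubated 24 h. Medium removed, MTT (5 mg/ml) added for 4 h, formazan dissolved in DMSO, absorbance read at 540 nm. Viability given as percent of untreated cells.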
In general terms: Formazan colour is commonly taken as a measure of viable cells.

For a further test, the system named is MCF7. Description: Cytotoxicity against human MCF7 cells after 24 hrs by MTT assay. The format is functional, cell-based. A digest of the protocol: as §1
Another test concerns HEK293. Put plainly: Cytotoxicity against HEK293 cells after 24 hrs by MTT assay. The format is cell-based, Homo sapiens. A digest of the protocol: as §1
Another test has as its system HeLa. Put plainly: Cytotoxicity against human HeLa cells after 24 hrs by MTT assay. The format is functional, cell-based. The gist of the method: as §1
Where [1] appears, read: Homo sapiens, MDA-MB-231, 24 h, read-out: IC50.
The mark [2] stands for this setting: Homo sapiens, MCF7, 24 h, read-out: IC50.
Where [3] appears, read: Homo sapiens, HEK293, 24 h, read-out: IC50.
[4] abbreviates: Homo sapiens, HeLa, 24 h, read-out: IC50.

The structures appear in SMILES notation.

In general, IC50 refers to the concentration needed to halve the response being measured. On to `CC/C(=C(\c1ccccc1)c1ccc(OCCN(C)C)cc1)c1ccccc1` [TAMOXIFEN], for which the IC50 was 10 µM in the test with MDA-MB-231 (setting [1]), 8.9 µM in the test on MCF7 (setting [2]), 10 µM in the test on HEK293 (setting [3]) and 12.5 µM in the test with HeLa (setting [4]).

`Cc1cc(O)c(C(=O)/C=C/c2ccc(Br)cc2)c(-c2ccccc2)c1C(=O)/C=C/c1ccc(Br)cc1`: the IC50 in the test on MDA-MB-231 (setting [1]) is 10 µM; with MCF7 (setting [2]), 10 µM; in the test with HEK293 (setting [3]), 10 µM; with HeLa (setting [4]), 33.5 µM.

`Cc1cc(O)c(C(=O)/C=C/c2ccc(Cl)cc2)c(-c2ccc(Cl)cc2)c1C(=O)/C=C/c1ccc(Cl)cc1`: the IC50 with MDA-MB-231 (setting [1]) is 30 µM; with MCF7 (setting [2]), 28 µM; with HEK293 (hek293) it was “Not Active”; in the test with HeLa (hela), “Not Active”.

As to `Cc1cc(O)c(C(=O)/C=C/c2ccccc2)c(-c2ccc(OCc3ccccc3)cc2)c1C(=O)/C=C/c1ccccc1`, the IC50 entry in the test with MDA-MB-231 (mda-mb-231), in the test on MCF7 (mcf7), in the test with HEK293 (hek293) and with HeLa (hela) was “Not Active” throughout.

For the compound `Cc1cc(O)c(C(=O)/C=C/c2ccc3ccccc3c2)c(-c2ccccc2)c1C(=O)/C=C/c1ccc2ccccc2c1`, the IC50 is 30 µM in the test on MDA-MB-231 (setting [1]), 31.5 µM in the test with MCF7 (setting [2]), “Not Active” with HEK293 (hek293) and “Not Active” in the test on HeLa (hela).

Take `COc1ccc(/C=C/C(=O)c2c(C)cc(O)c(C(=O)/C=C/c3ccc(OC)cc3)c2-c2ccccc2)cc1`: the IC50 result in the test with MDA-MB-231 (mda-mb-231), in the test on MCF7 (mcf7), in the test with HEK293 (hek293) and with HeLa (hela) was “Not Active” throughout.

On to `Cc1cc(O)c(C(=O)/C=C/c2ccccc2)c(-c2ccc(Br)cc2)c1C(=O)/C=C/c1ccccc1`, for which the IC50 in the test with MDA-MB-231 (setting [1]) was determined as 8 µM; with MCF7 (setting [2]) it was 10 µM; in the test on HEK293 (setting [3]), 30 µM; with HeLa (setting [4]), 30 µM.

`Cc1cc(O)c(C(=O)/C=C/c2ccc(Br)cc2)c(-c2ccc(Br)cc2)c1C(=O)/C=C/c1ccc(Br)cc1`: the IC50 with MDA-MB-231 (setting [1]) stood at 18 µM; with MCF7 (setting [2]) it was 15 µM; in the test with HEK293 (setting [3]) it was 30 µM; in the test with HeLa (setting [4]), 30 µM.

Consider `Cc1cc(O)c(C(=O)/C=C/c2cccc3ccccc23)c(-c2ccc(Cl)cc2)c1C(=O)/C=C/c1cccc2ccccc12`, for which the IC50 is 30 µM in the test with MDA-MB-231 (setting [1]), 30 µM in the test on MCF7 (setting [2]), 30 µM with HEK293 (setting [3]) and “Not Active” in the test with HeLa (hela).

On to `Cc1cc(O)c(C(=O)/C=C/c2ccc(F)cc2)c(-c2ccc(OCc3ccccc3)cc2)c1C(=O)/C=C/c1ccc(F)cc1`, for which the IC50 with MDA-MB-231 (setting [1]) came to 15 µM; in the test with MCF7 (setting [2]), 28 µM; with HEK293 (setting [3]), 30 µM; in the test with HeLa (setting [4]), 25 µM.

Regarding `COc1ccc(/C=C/C(=O)c2c(C)cc(O)c(C(=O)/C=C/c3ccc(OC)c(OC)c3)c2-c2ccccc2)cc1OC`, the IC50 entry in the test with MDA-MB-231 (mda-mb-231), with MCF7 (mcf7), in the test with HEK293 (hek293) and with HeLa (hela) was “Not Active” each time.

In the case of `Cc1cc(O)c(C(=O)/C=C/c2ccccc2Cl)c(-c2ccccc2)c1C(=O)/C=C/c1ccccc1Cl`, the IC50 result with MDA-MB-231 (mda-mb-231), in the test with MCF7 (mcf7), with HEK293 (hek293) and in the test with HeLa (hela) was “Not Active” in each case.

Consider `Cc1cc(O)c(C(=O)/C=C/c2ccc(Cl)cc2)c(-c2ccc(Br)cc2)c1C(=O)/C=C/c1ccc(Cl)cc1`, for which the IC50 was determined as 15 µM with MDA-MB-231 (setting [1]), 20 µM with MCF7 (setting [2]), 25 µM with HEK293 (setting [3]) and 32 µM in the test on HeLa (setting [4]).

Take `COc1ccc(/C=C/C(=O)c2c(C)cc(O)c(C(=O)/C=C/c3ccc(OC)cc3)c2-c2ccc(OCc3ccccc3)cc2)cc1`: the IC50 came to 12 µM in the test with MDA-MB-231 (setting [1]), 30 µM with MCF7 (setting [2]), 28 µM in the test on HEK293 (setting [3]) and 28 µM in the test with HeLa (setting [4]).

For the compound `Cc1cc(O)c(C(=O)/C=C/c2ccc3ccccc3c2)c(-c2ccc(Cl)cc2)c1C(=O)/C=C/c1ccc2ccccc2c1`, the half-maximal inhibitory concentration (IC50) entry in the test on MDA-MB-231 (mda-mb-231), in the test with MCF7 (mcf7), in the test on HEK293 (hek293) and with HeLa (hela) was “Not Active” in each case.

Turning to `COc1ccc(/C=C/C(=O)c2c(C)cc(O)c(C(=O)/C=C/c3ccc(OC)cc3)c2-c2ccc(Br)cc2)cc1`, the IC50 entry in the test with MDA-MB-231 (mda-mb-231), with MCF7 (mcf7), in the test on HEK293 (hek293) and in the test on HeLa (hela) was “Not Active” throughout.

Consider `Cc1cc(O)c(C(=O)/C=C/c2ccc(Cl)cc2)c(-c2ccc(OCc3ccccc3)cc2)c1C(=O)/C=C/c1ccc(Cl)cc1`, for which the IC50 in the test on MDA-MB-231 (setting [1]) is 30 µM; with MCF7 (mcf7) it was “Not Active”; with HEK293 (hek293) it was “Not Active”; with HeLa (hela) it was “Not Active”.

With `Cc1cc(O)c(C(=O)/C=C/c2ccccc2Cl)c(-c2ccc(Cl)cc2)c1C(=O)/C=C/c1ccccc1Cl`, the IC50 in the test on MDA-MB-231 (setting [1]) is 29 µM; in the test on MCF7 (setting [2]) it was 30 µM; in the test on HEK293 (setting [3]) it was 30 µM; in the test with HeLa (hela), “Not Active”.

As for `Cc1cc(O)c(C(=O)/C=C/c2ccc(OCc3ccccc3)cc2)c(-c2ccc(OCc3ccccc3)cc2)c1C(=O)/C=C/c1ccc(OCc2ccccc2)cc1`, the IC50 with MDA-MB-231 (setting [1]) is 20 µM; in the test on MCF7 (setting [2]) it was 26 µM; in the test on HEK293 (setting [3]), 30 µM; in the test with HeLa (hela) it was “Not Active”.

Take `COc1ccc(/C=C/C(=O)c2c(C)cc(O)c(C(=O)/C=C/c3ccc(OC)c(OC)c3)c2-c2ccc(OCc3ccccc3)cc2)cc1OC`: the IC50 with MDA-MB-231 (setting [1]) is 22 µM; with MCF7 (setting [2]), 30 µM; in the test on HEK293 (setting [3]), 30 µM; in the test with HeLa (hela), “Not Active”.

Turning to `Cc1cc(O)c(C(=O)/C=C/c2ccc(Br)cc2)c(-c2ccc(OCc3ccccc3)cc2)c1C(=O)/C=C/c1ccc(Br)cc1`, the IC50 was 30 µM with MDA-MB-231 (setting [1]), 30 µM in the test on MCF7 (setting [2]), 20 µM in the test with HEK293 (setting [3]) and “Not Active” in the test on HeLa (hela).

Consider `Cc1cc(O)c(C(=O)/C=C/c2ccc(OCc3ccccc3)cc2)c(-c2ccccc2)c1C(=O)/C=C/c1ccc(OCc2ccccc2)cc1`, for which the IC50 with MDA-MB-231 (setting [1]) came to 10 µM; in the test with MCF7 (setting [2]), 10 µM; in the test with HEK293 (setting [3]), 30 µM; in the test on HeLa (setting [4]), 20 µM.

As to `Cc1cc(O)c(C(=O)/C=C/c2ccccc2)c(-c2ccccc2)c1C(=O)/C=C/c1ccccc1`, the 50% inhibitory concentration (IC50) with MDA-MB-231 (setting [1]) is 8.5 µM; in the test with MCF7 (setting [2]), 10 µM; in the test on HEK293 (hek293), “Not Active”; in the test on HeLa (hela), “Not Active”.

With `Cc1cc(O)c(C(=O)/C=C/c2ccc(F)cc2)c(-c2ccccc2)c1C(=O)/C=C/c1ccc(F)cc1`, the half-maximal inhibitory concentration (IC50) was 20 µM with MDA-MB-231 (setting [1]), 20 µM in the test with MCF7 (setting [2]), “Not Active” in the test on HEK293 (hek293) and 30 µM in the test on HeLa (setting [4]).

Take `Cc1cc(O)c(C(=O)/C=C/c2ccc(OCc3ccccc3)cc2)c(-c2ccc(Br)cc2)c1C(=O)/C=C/c1ccc(OCc2ccccc2)cc1`: the IC50 with MDA-MB-231 (setting [1]) is 20 µM; in the test on MCF7 (setting [2]), 20 µM; in the test with HEK293 (setting [3]) it was 25 µM; with HeLa (hela), “Not Active”.

As to `Cc1cc(O)c(C(=O)/C=C/c2cccc3ccccc23)c(-c2ccccc2)c1C(=O)/C=C/c1cccc2ccccc12`, the IC50 result in the test with MDA-MB-231 (mda-mb-231) is “Not Active”; with MCF7 (setting [2]) it was 30 µM; in the test on HEK293 (hek293), “Not Active”; with HeLa (hela) it was “Not Active”.

On to `Cc1cc(O)c(C(=O)/C=C/c2ccc(Cl)cc2)c(-c2ccccc2)c1C(=O)/C=C/c1ccc(Cl)cc1`, for which the IC50 was 7.9 µM in the test on MDA-MB-231 (setting [1]), 10 µM with MCF7 (setting [2]), 10 µM in the test on HEK293 (setting [3]) and 30 µM in the test on HeLa (setting [4]).

For the compound `Cc1cc(O)c(C(=O)/C=C/c2ccc(F)cc2)c(-c2ccc(Br)cc2)c1C(=O)/C=C/c1ccc(F)cc1`, the IC50 is 22.3 µM with MDA-MB-231 (setting [1]), 20 µM with MCF7 (setting [2]), 20 µM in the test on HEK293 (setting [3]) and “Not Active” in the test on HeLa (hela).
